Calls of active or inactive are those of the source. The calls are words filed in the database; no cut-off is given here.
Tests used:
[1] = Fraction unbound in human plasma; format: ADME, cell-free
Outline: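 Plasma protein binding measured in mouse and human plasma and expressed as percent free.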

[2] = target: Survival motor neuron protein (Homo sapiens) (UniProt Q16637); assay: Stabilization of human SMN protein expressed in HEK293 cells expressing SMN2 promoter after 24 hrs by luciferase reporter gene assay relative to control; format: cell-based
Sequence of Survival motor neuron protein (Homo sapiens) (Q16637 whole entry): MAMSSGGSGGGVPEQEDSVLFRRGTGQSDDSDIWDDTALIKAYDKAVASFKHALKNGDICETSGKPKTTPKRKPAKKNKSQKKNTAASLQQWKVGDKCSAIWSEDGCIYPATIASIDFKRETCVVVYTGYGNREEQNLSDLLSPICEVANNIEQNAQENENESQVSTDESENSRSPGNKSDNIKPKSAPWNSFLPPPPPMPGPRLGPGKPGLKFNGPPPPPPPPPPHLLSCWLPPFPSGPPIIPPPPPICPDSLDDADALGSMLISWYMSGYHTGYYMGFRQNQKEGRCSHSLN
Outline: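 SMN2-luc reporter cells seeded at 25,000/well overnight, then treated 24 h with six doses (3-fold serial dilutions, top final 10 or 30 μM), 0.1% DMSO. Firefly and Renilla luciferase read by dual-luciferase assay, normalized to DMSO as percent; EC50 and maximal activation from curves. Mean ± SEM, ≥3 trials.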

[3] = Half life in mouse liver microsomes; format: ADME, microsome; conditions: liver microsomes
Outline: (§1)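 Compound stability in mouse and human liver microsomes, expressed as half-life in min.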

[4] = target: Survival motor neuron protein (Homo sapiens) (UniProt Q16637); assay: Stabilization of SMN protein in 3813T fibroblasts derived from human SMA patient assessed as increase in SMN protein level after 48 hrs by SDS-PAGE and immunoblot
Outline: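 hTERT-immortalized SMA patient 3813T fibroblasts seeded at 6000/well, next day dosed for 48 h at indicated concentrations, 0.1% DMSO. Lysed in boiling buffer (150 mM NaCl, 10 mM Tris pH 8.0, 2% SDS), run on 10% SDS-PAGE, SMN immunoblotted, normalized to tubulin or actin as fold over DMSO; one-way ANOVA with Dunnett.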

Plasma [5] = assay: Cmax in mouse plasma at 20 mg/kg, po; format: ADME, organism-based; parameters: dose 20 mg/kg, route oral; conditions: in vivo
[6] = Drug degradation in 0.1 to 1 N HCL after 1 to 24 hrs by LC-MS method
Outline: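 Compound held in 0.1 N and 1 N HCl at 37 °C for 24 h; aliquots taken at 1, 2, 4, 6 and 24 h and analysed by LCMS for percent degradation.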

Plasma [7] = assay: AUC (0 to 24 hrs) in mouse plasma at 20 mg/kg, po; format: ADME, organism-based; parameters: dose 20 mg/kg, time < 24 hr, route oral; conditions: in vivo
Plasma [8] = assay: Tmax in mouse plasma at 20 mg/kg, po; format: ADME, organism-based; conditions: in vivo
Brain [9] = assay: Tmax in mouse brain at 20 mg/kg, ip; format: ADME, organism-based; conditions: in vivo
Brain [10] = assay: Tmax in mouse brain at 20 mg/kg, po; format: ADME, organism-based; conditions: in vivo
Plasma [11] = assay: Half life in mouse plasma at 20 mg/kg, ip; format: ADME, organism-based; conditions: in vivo
Plasma [12] = assay: Half life in mouse plasma at 20 mg/kg, po; format: ADME, organism-based; conditions: in vivo
Brain [13] = assay: Half life in mouse brain at 20 mg/kg, ip; format: ADME, organism-based; conditions: in vivo
HEK293 [14] = assay: Effect on human luciferase-tagged SMN mRNA expressed in HEK293 cells assessed as SMN exon 7 included transcript at 1 and 10 uM after 24 hrs by qRT-PCR relative to GAPDH mRNA expression; format: cell-based
Outline: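 SMN2-luciferase reporter cells treated with compound; total RNA isolated with Trizol, DNase I treated and reverse transcribed. SYBR Green qPCR for SMN exon 7-included and full-length transcripts, with GAPDH as reference.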

Liver = assay: Half life in human liver microsomes; format: ADME, microsome; outline: as §1
SH-SY5Y = assay: Cytotoxicity against human SH-SY5Y cells assessed as reduction in cell viability at 100 times EC50 concentration after 48 hrs by CellTiter 96 AQueous one solution cell proliferation assay; format: cell-based
Outline: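 SH-SY5Y cells seeded at 10,000/well, next day treated with graded compound doses in duplicate for 48 h, 0.2% DMSO constant; CellTiter 96 AQueous One reagent added for the last 4 h; cycloheximide 200 ng/mL as toxicity control.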

Oryctolagus cuniculus = organism: Oryctolagus cuniculus; assay: Effect on proteasome in rabbit reticulocyte lysates assessed as MBP-HPV-16 E6-mediated p53 degradation at 10 and 30 uM incubated for 30 mins prior to MBP-E6 addition by Western blot analysis
Outline: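 Purified p53 and MBP-HPV16 E6. E6 (0.1 μM) or buffer then added for 2 h at 25 °C, stopped at 75 °C. p53 read by 10% SDS-PAGE/Western (PAb1801).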

HEK293 [15] = assay: Effect on p62 level in HEK293 cells at 10 uM after 8 hrs by immunoblot analysis; format: functional, cell-based; conditions: Homo sapiens
Outline: (§2)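 HEK293 cells exposed 8 h to DMSO, compound or chloroquine; LC3 and p62 assessed by immunoblot.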

HEK293 [16] = assay: Effect on LC3-2 level in HEK293 cells at 10 uM after 8 hrs by immunoblot analysis; format: functional, cell-based; conditions: Homo sapiens; outline: as §2
CYP2C19 = CYP2C19 (Homo sapiens, UniProt P33261); assay: Inhibition of CYP2C19 (unknown origin) at 10 uM; format: ADME
Sequence of CYP2C19 (P33261 whole entry): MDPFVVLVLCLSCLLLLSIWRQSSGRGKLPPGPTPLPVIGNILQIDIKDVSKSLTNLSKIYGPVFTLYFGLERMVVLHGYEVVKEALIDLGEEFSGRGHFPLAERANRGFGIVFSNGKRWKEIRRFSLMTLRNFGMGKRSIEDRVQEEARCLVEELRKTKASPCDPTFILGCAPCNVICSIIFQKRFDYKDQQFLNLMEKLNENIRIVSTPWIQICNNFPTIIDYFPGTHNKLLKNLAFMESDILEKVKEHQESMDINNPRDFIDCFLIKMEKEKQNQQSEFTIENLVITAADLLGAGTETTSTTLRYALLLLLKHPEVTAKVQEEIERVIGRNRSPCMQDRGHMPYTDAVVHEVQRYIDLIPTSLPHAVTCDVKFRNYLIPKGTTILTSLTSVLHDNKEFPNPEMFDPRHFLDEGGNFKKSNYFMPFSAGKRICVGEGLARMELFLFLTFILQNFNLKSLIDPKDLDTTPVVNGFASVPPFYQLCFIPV

CYP2D6 = CYP2D6 (Homo sapiens, UniProt P10635); assay: Inhibition of CYP2D6 (unknown origin) at 10 uM; format: ADME
Sequence of CYP2D6 (P10635 whole entry): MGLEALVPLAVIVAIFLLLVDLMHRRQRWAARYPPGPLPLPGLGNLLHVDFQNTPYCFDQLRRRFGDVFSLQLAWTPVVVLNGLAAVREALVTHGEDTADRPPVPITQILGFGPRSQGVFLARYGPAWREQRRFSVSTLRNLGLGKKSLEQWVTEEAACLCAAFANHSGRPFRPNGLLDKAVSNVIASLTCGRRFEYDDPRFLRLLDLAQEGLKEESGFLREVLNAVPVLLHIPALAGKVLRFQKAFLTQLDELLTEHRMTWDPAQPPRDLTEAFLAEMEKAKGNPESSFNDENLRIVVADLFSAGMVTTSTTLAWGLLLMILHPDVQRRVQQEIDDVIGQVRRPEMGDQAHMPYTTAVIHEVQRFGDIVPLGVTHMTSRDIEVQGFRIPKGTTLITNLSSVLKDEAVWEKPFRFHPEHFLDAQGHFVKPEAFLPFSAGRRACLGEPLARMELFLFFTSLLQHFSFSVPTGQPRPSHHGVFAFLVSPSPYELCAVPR

CYP3A4 = CYP3A4 (Homo sapiens, UniProt P08684); assay: Inhibition of CYP3A4 (unknown origin) at 10 uM; format: ADME
Sequence of CYP3A4 (P08684 whole entry): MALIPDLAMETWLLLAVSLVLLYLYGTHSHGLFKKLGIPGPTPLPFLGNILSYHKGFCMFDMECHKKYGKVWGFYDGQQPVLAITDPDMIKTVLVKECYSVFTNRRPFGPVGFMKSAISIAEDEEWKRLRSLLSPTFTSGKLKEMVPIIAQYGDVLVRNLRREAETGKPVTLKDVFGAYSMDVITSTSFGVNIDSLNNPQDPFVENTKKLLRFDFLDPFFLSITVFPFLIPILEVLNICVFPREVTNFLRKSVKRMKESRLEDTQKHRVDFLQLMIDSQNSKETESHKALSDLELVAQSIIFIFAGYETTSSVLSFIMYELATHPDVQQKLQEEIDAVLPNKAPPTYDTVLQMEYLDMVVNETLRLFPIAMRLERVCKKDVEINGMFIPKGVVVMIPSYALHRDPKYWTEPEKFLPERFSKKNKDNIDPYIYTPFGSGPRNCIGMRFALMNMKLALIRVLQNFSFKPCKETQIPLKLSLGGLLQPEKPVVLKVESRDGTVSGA

[17] = target: Voltage-gated inwardly rectifying potassium channel KCNH2 (Homo sapiens, UniProt Q12809); assay: Inhibition of human ERG at 10 uM
Sequence of Voltage-gated inwardly rectifying potassium channel KCNH2 (Q12809 whole entry): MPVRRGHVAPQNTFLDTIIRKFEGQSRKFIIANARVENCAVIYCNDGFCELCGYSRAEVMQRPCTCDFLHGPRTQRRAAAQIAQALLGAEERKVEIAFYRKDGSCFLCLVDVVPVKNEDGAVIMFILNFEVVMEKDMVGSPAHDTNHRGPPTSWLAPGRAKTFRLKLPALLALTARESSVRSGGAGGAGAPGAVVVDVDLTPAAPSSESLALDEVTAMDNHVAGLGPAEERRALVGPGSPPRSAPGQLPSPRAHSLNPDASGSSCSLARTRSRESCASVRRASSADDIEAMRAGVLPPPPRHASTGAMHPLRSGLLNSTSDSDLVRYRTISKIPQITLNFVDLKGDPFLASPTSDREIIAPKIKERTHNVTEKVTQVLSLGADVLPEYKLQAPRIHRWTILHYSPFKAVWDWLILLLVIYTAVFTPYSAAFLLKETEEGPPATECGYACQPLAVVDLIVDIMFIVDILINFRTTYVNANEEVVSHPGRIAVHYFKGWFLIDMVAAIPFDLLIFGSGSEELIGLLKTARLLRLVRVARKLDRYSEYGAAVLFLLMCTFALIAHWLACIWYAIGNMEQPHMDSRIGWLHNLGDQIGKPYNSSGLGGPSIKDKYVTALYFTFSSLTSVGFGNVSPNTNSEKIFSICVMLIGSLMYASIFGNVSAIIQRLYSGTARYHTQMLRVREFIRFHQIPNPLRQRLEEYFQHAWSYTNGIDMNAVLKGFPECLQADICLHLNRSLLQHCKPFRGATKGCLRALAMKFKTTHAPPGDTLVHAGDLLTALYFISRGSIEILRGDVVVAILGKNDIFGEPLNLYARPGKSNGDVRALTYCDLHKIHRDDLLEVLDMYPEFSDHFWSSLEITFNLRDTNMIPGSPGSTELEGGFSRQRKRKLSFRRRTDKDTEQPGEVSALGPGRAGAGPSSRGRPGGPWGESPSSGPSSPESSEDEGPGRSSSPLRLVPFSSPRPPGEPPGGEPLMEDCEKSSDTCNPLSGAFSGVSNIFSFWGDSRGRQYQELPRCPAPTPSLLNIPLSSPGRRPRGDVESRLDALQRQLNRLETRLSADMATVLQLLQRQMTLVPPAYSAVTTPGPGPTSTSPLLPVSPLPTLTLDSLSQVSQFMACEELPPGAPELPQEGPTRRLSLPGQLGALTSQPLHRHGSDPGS

Lampyridae = assay: Effect on firefly recombinant luciferase protein
Outline: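 Compound diluted in complete DMEM and incubated with recombinant firefly luciferase (1:10 000 in passive lysis buffer, 1 mg/mL BSA); activity read with SteadyLite reagent.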

[18] = target: Survival motor neuron protein (Homo sapiens) (UniProt Q16637); assay: Stabilization of human SMN protein expressed in HEK293 cells expressing SMN2 promoter assessed as additive effect on SMN stabilization in presence of 0.1: 0.1 to 10:10 ratio of LDN-75654 to compound after 24 hrs by luciferase reporter gene assay; format: cell-based
Outline: (§3)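 SMN2 reporter cells exposed 24 h to the two compounds alone or combined at constant ratio, DMSO held at 0.2%, and SMN-luc read. Theoretical additive effect taken as the sum of the single-agent activities.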

[19] = target: Survival motor neuron protein (Homo sapiens) (UniProt Q16637); assay: Stabilization of human SMN protein expressed in HEK293 cells expressing SMN2 promoter assessed as additive effect on SMN stabilization in presence of 0.1: 0.3 to 10:30 ratio of LDN-76070 to compound after 24 hrs by luciferase reporter gene assay; format: cell-based; outline: as §3
Renilla = assay: Effect on renilla recombinant luciferase protein expressed in HEK293 cells at 10 uM after 24 hrs in presence of 10 uM cycloheximide by renilla luciferase reporter gene assay; format: cell-based
Outline: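 SMN2-luc reporter cells given cycloheximide (10 μM) together with compound (10 μM) or DMSO. Lysed at set time points; SMN-luc and Renilla-luc activities measured.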

[20] = target: Survival motor neuron protein (Homo sapiens) (UniProt Q16637); assay: Stabilization of SMN protein in 3813T fibroblasts derived from human SMA patient assessed as increase in SMN protein level after 48 hrs by SDS-PAGE and immunoblot
[21] = target: Survival motor neuron protein (Homo sapiens) (UniProt Q16637); assay: Stabilization of SMN protein in 3813T fibroblasts derived from human SMA patient assessed as increase in SMN protein level at 2 uM after 48 hrs by SDS-PAGE and immunoblot

fraction unbound [1]: 0.035 | half-life [3]: 39 min | Cmax (Plasma [5]): 286 ng/mL | AUC (Plasma [7]): 1641 ng·h/mL | Tmax (Plasma [8]): 30 min | Tmax (Brain [9]): 30 min | Tmax (Brain [10]): 30 min | t1/2 (Plasma [11]): 2.2 h | t1/2 (Plasma [12]): 3.4 h | t1/2 (Brain [13]): 1.9 h | t1/2 (Liver): > 120 min | Activity (Oryctolagus cuniculus): inactive | inhibition at 10 µM (CYP2C19): < 50% | inhibition at 10 µM (CYP2D6): < 50% | inhibition at 10 µM (CYP3A4): < 50% | Activity (Lampyridae): inactive
Compound: O=C(Nc1ncc(C2(O)CCC2)s1)c1ccc(F)c(Cl)c1
Activity [2]: 190% | Activity [4]: Dose-dependent effect | Drug degradation [6]: < 5% | Activity (HEK293 [14]): inactive | Activity (SH-SY5Y): Non-Toxic | Activity (HEK293 [15]): inactive | Activity (HEK293 [16]): inactive | inhibition (INH) [17]: Not Active | Activity [18]: inactive | Activity [19]: Active | Activity (Renilla): inactive | Activity [20]: Dose-dependent effect | fold change (FC) [21]: 2
